By Ki is commonly meant the dissociation constant of the complex between target and ligand, obtained from inhibition or displacement.

This is an account of results in PMC3114295 (Pain, 2011).

For series [1] the following is noted: cited from earlier work.
Series [2] has as its system EP24.16. The following applies: EP24.15 preferentially over EP24.16; cited from earlier work.
In series [3] the target is EP24.15. The following applies: read-out: Ki for inhibiting EP24.15; cited from earlier work.
For series [4] the following is noted: prolonged incubation in various tissues; cited from earlier work.
For series [5], the system named is male Sprague Dawley rats. The series is described as follows: Bradykinin-induced thermal hyperalgesia, paw withdrawal latency. The series is classed as in vivo. Conditions: rat hindpaw i.pl., JA-2 5 μM 25 μl 30 min before BK 0.1 μM 25 μl; n=6-10. Summed up: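 Male Sprague-Dawley rats (200-250 g), tested in the light phase after 30 min acclimation. Blinded Hargreaves thermal latency, with baseline set near 10 s and a 20 s cutoff, taken as the mean of triplicate readings at least 30 s apart. Intraplantar s.c. vehicle (50% DMSO/0.9% saline) or test compound (5 μM), 25 μl; latency read 30 min later. BK (0.1 or 1 μM, 25 μl) then injected into the same paw; latency read at 5 min.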

With “N-[1-(R,S)-carboxy-3-phenylpropyl]-Ala-Ala-Tyr-p-aminobenzoate [cFP]”, the “potentiation of antinociceptive effects of co-administered opioid peptides” value in series [1] (co-administered with Met-enkephalin-Arg-Gly-Leu and dynorphin A1-8) is reported as “potentiate the antinociceptive effects”. In addition, in series [1] (intracerebroventricular administration, time and dose-dependent), the antinociception entry is “significant antinociception”.

With `C[C@H](NC(CCc1ccccc1)C(=O)O)C(=O)NC(C)(C)C(=O)N[C@@H](Cc1ccc(O)cc1)C(=O)Nc1ccc(C(=O)O)cc1` (stereo partly drawn) [JA-2], in series [2], the “times more potent at inhibiting EP24.15 than EP24.16 (selectivity)” value is 20-30 fold. Moreover, the Ki in series [3] was 23 nM. In series [4], the “retention of activity after incubation in tissues (stability)” value is listed as “retains its activity after prolonged incubation in various tissues”. Further, in series [5], the “effect on response to sub-threshold BK (0.1 μM), thermal hyperalgesia” value is “resulted in a nociceptive response”.
